Legend:
Cytochrome P450 2C8 = Cytochrome P450 2C8 (Homo sapiens, UniProt P10632); test: Inhibition of CYP2C8 (unknown origin); type: ADME
[1] = AUC (0 to 24 hrs) in rat at 300 mg/kg; type: ADME, organism-based; design: dose 300 mg/kg, time < 24 hr; settings: in vivo
hERG = hERG (Homo sapiens, UniProt Q12809); test: Inhibition of human ERG at 30 uM by patch clamp assay relative to control
Outline: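 hERG channel, patch clamp; percent inhibition at 30 μM.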

Plasma [2] = test: Drug metabolism in cynomolgus monkey plasma assessed as ketone A formation at 1 mg/kg, iv; type: ADME, organism-based, Macaca fascicularis; settings: in vivo
HepG2 = test: Cytotoxicity against human HepG2 cells at 80 uM; type: cell-based; settings: hepg2, 80 µM
Outline: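 HepG2 cells exposed at 80 μM; cytotoxicity assessed.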

[3] = Metabolic stability in rat liver microsomes assessed as UGT-mediated glucuronidation of compound by measuring half life in presence of UDPGA; type: ADME
Outline: (§1)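 Liver microsomal glucuronidation incubations in the presence of UDPGA; parent half-life determined.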

Cynomolgus monkey [4] = test: Toxicity in cynomolgus monkey assessed as HPA axis activation by measuring DHEA level at 1 to 10 mg/kg for 7 days; type: organism-based, Macaca fascicularis; settings: in vivo, 168 h
[5] = Protein binding in mouse plasma; type: ADME, cell-free; settings: read-out: PPB (converted)
[6] = Total plasma clearance in dog at 1 mg/kg, iv; type: ADME, organism-based, Canis lupus familiaris
[7] = Protein binding in dog plasma; type: ADME, cell-free, Canis lupus familiaris; settings: read-out: PPB (converted)
Cynomolgus monkey [8] = test: Toxicity in cynomolgus monkey assessed as HPA axis activation by measuring cortisol level at 1 to 10 mg/kg for 7 days; type: organism-based, Macaca fascicularis; settings: in vivo, 168 h
[9] = Apparent elimination half life in cynomolgus monkey at 1 mg/kg, iv; type: ADME, organism-based, Macaca fascicularis; settings: in vivo, read-out: betat1/2(app) (converted)
Liver = test: Metabolic stability in mouse liver microsomes assessed as parent compound remaining after 10 mins; type: ADME, microsome; settings: microsomes, 10 min
Outline: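 Parent compound remaining after a 10 min incubation with human, mouse or rat liver microsomes.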

Plasma [10] = test: Drug metabolism in dog plasma assessed as ketone A formation at 1 mg/kg, iv; type: ADME, organism-based, Canis lupus familiaris; settings: in vivo
[11] = Oral bioavailability in rat at 10 mg/kg; type: ADME, organism-based; settings: in vivo
[12] = Total plasma clearance in cynomolgus monkey at 1 mg/kg, iv; type: ADME, organism-based, Macaca fascicularis
[13] = target: 11-beta-hydroxysteroid dehydrogenase 1 (Rattus norvegicus, UniProt P16232); test: Inhibition of rat 11beta-HSD1
Sequence of 11-beta-hydroxysteroid dehydrogenase 1 (P16232 whole entry): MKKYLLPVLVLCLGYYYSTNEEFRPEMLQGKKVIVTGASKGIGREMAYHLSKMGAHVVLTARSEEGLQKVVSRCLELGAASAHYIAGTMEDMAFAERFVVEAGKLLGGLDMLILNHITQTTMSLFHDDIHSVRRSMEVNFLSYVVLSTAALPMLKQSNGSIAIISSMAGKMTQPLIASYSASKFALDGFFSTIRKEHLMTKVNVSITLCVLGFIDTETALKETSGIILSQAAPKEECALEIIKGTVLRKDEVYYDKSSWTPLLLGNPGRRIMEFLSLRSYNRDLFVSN

Mus musculus = test: In vivo inhibition of 11beta-HSD1 in po dosed non-fasting diet-induced obese mouse assessed as decrease in corticosterone excursion in plasma pretreated for 60 mins followed by DHC administration measured up to 120 mins by enzyme immunosorbent assay; type: functional
Outline: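 Nonfasting diet-induced obese male mice, groups of n = 6 matched for body weight; tail bleed at −60 min, then oral vehicle (0.5% Methocel, 0.1% Tween 80 in water) or drug. At 60 min, bleed and oral DHC 10 mg/kg. Bleeds at 30, 60 and 120 min post-DHC. Plasma corticosterone measured by enzyme immunosorbent assay; drug levels in terminal bleed.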

[14] = Half life in human liver microsomes; type: ADME, microsome
Outline: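 Human liver microsome incubation; parent half-life determined.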

[15] = Metabolic stability in human liver microsomes assessed as UGT-mediated glucuronidation of compound by measuring half life in presence of UDPGA; type: ADME; outline: as §1
[16] = Apparent elimination half life in mouse at 5 mg/kg, iv; type: ADME, organism-based; settings: in vivo, read-out: betat1/2(app) (converted)
Cytochrome P450 3A4 = Cytochrome P450 3A4 (Homo sapiens, UniProt P08684); test: Inhibition of CYP3A4 (unknown origin); type: ADME
Sequence of Cytochrome P450 3A4 (P08684 whole entry): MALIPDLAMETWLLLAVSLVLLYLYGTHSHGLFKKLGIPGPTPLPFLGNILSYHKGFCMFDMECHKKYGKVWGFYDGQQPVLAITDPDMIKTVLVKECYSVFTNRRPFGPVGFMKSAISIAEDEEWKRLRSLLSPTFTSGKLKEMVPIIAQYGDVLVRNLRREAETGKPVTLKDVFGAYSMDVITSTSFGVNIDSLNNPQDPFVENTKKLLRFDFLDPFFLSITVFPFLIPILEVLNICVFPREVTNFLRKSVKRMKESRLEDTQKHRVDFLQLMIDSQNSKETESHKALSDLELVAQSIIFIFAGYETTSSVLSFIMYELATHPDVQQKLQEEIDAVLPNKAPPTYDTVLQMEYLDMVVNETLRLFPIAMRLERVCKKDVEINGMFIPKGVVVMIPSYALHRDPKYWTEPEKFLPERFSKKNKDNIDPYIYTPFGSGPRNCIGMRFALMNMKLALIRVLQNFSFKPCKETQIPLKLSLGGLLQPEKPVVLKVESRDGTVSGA

Cytochrome P450 2D6 = Cytochrome P450 2D6 (Homo sapiens, UniProt P10635); test: Inhibition of CYP2D6 (unknown origin); type: ADME
Sequence of Cytochrome P450 2D6 (P10635 whole entry): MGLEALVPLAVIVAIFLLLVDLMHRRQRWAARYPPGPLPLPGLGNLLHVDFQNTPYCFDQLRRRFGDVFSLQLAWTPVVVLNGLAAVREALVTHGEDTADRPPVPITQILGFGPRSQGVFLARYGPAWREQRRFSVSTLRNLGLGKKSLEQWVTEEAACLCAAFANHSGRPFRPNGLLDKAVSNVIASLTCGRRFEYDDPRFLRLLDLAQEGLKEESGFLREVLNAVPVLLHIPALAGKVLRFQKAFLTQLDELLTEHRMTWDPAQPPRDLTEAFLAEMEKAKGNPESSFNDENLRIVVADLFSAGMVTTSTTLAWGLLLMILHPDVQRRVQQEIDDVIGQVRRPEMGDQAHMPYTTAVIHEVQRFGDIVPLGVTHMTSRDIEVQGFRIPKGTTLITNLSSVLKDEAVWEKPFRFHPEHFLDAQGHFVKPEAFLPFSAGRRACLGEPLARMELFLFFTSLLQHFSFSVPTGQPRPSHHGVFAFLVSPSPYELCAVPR

[17] = Oral bioavailability in cynomolgus monkey at 3 mg/kg; type: ADME, organism-based, Macaca fascicularis; settings: in vivo
Rattus norvegicus [18] = test: Toxicity in rat assessed as hypokalemia at 300 mg/kg for 2 weeks; type: organism-based; settings: in vivo, 336 h
Outline: (§2)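 Exploratory rat toxicology study lasting 2 weeks, with 300 mg/kg as the highest dose given. The study assessed hypokalemia, plasma volume expansion, hypertension and renal toxicity.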

Rattus norvegicus [19] = test: Toxicity in rat assessed as hypertension at 300 mg/kg for 2 weeks; type: organism-based; settings: in vivo, 336 h; outline: as §2
[20] = Protein binding in cynomolgus monkey plasma; type: ADME, cell-free, Macaca fascicularis; settings: read-out: PPB (converted)
[21] = Total plasma clearance in mouse at 5 mg/kg, iv; type: ADME, organism-based
[22] = MRT in cynomolgus monkey at 1 mg/kg, iv; type: ADME, organism-based, Macaca fascicularis; settings: in vivo
[23] = MRT in dog at 1 mg/kg, iv; type: ADME, organism-based, Canis lupus familiaris; settings: in vivo
Cytochrome P450 1A2 = Cytochrome P450 1A2 (Homo sapiens, UniProt P05177); test: Inhibition of CYP1A2 (unknown origin); type: ADME
Sequence of Cytochrome P450 1A2 (P05177 whole entry): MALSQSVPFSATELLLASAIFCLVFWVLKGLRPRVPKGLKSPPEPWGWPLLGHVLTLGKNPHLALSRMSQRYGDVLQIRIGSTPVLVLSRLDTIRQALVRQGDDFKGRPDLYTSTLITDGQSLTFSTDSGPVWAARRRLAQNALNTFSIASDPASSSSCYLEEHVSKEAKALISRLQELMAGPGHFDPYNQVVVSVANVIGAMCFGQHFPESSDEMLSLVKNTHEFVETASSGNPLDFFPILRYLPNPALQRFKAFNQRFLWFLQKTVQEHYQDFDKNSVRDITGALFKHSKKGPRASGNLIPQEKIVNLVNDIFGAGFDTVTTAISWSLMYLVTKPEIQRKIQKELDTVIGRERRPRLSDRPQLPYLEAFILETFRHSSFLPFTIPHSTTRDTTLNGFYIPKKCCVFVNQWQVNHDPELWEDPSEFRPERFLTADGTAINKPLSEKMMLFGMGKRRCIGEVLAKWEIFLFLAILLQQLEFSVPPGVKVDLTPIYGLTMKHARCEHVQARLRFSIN

Sequence of Cytochrome P450 2C8 (P10632 whole entry): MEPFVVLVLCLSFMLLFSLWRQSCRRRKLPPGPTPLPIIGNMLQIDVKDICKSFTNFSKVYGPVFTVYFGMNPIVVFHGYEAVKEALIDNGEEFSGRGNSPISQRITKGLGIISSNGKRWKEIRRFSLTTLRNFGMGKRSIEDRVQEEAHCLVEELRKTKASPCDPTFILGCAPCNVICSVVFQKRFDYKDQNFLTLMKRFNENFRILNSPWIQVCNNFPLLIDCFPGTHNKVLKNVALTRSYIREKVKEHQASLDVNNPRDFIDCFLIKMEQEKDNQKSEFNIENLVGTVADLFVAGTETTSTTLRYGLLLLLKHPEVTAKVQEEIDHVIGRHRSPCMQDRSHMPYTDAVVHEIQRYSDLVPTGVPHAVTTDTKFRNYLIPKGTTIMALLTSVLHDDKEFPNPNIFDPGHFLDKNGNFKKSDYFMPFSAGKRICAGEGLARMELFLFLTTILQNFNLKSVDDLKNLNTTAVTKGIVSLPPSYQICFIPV
Sequence of hERG (Q12809 whole entry): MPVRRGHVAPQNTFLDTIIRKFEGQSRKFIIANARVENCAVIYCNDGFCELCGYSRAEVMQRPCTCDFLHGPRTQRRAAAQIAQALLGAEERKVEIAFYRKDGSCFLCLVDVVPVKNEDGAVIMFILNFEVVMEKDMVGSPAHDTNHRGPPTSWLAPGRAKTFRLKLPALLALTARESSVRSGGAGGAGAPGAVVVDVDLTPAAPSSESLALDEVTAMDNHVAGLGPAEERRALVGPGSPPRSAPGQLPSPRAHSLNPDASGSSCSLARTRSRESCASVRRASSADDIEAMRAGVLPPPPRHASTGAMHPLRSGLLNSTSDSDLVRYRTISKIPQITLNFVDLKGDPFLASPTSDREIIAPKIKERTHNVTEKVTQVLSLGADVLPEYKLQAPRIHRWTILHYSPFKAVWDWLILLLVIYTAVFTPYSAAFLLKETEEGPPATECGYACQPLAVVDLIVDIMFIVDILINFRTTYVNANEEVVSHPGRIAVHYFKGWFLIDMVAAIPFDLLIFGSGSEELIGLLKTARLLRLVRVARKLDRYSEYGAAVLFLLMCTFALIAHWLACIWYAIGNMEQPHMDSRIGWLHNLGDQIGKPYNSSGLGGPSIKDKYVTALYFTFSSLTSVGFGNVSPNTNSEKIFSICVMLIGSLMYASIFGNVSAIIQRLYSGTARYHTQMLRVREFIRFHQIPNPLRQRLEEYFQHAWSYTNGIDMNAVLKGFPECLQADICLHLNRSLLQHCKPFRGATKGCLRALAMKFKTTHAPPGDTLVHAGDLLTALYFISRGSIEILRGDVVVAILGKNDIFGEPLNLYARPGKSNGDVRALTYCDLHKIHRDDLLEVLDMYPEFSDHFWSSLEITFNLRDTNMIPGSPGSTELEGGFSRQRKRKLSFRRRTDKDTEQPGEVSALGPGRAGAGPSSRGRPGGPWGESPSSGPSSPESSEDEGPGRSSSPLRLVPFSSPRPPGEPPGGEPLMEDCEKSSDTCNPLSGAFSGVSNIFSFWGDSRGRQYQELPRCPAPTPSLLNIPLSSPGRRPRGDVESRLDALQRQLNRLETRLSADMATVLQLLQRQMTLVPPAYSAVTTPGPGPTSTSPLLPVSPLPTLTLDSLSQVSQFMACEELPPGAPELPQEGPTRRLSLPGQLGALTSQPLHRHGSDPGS

O=C(CC1(c2ccccc2)C2CC3CC1CC(C2)C3O)N1CC(O)C1 (stereo in doubt; form 2)
IC50 (Cytochrome P450 2C8): > 40 µM | AUC(0-t) at 24 h [1]: ≤ 650 µM·h | inhibition at 30 µM (hERG): 10% | Drug metabolism (Plasma [2]): Metabolite_Detected | Activity (HepG2): Non-Toxic | half-life [3]: 0.783 h | Activity (Cynomolgus monkey [4]): Non-Toxic | fraction unbound [5]: 0.37 | clearance [6]: 11 mL/min/kg | fraction unbound [7]: 0.43 | Activity (Cynomolgus monkey [8]): Non-Toxic | half-life [9]: 6 h | Stability (Liver): 80% | Drug metabolism (Plasma [10]): Metabolite_Detected | bioavailability [11]: 20% | clearance [12]: 21.2 mL/min/kg | IC50 [13]: 0.5 µM | ED50 (Mus musculus): 8.6 mg/kg | half-life [14]: 2.02 h | half-life [15]: > 3.33 h | half-life [16]: 2 h | IC50 (Cytochrome P450 3A4): > 40 µM | IC50 (Cytochrome P450 2D6): > 40 µM | bioavailability [17]: 57% | Activity (Rattus norvegicus [18]): Non-Toxic | Activity (Rattus norvegicus [19]): Non-Toxic | fraction unbound [20]: 0.32 | clearance [21]: 50 mL/min/kg | MRT [22]: 3.3 h | MRT [23]: 3.5 h | IC50 (Cytochrome P450 1A2): > 40 µM
